This is a sample that favours compounds with a hit; in the whole collection about 1.9% have one here.
TDP2 absorb: human TDP2 enzyme inhibitors, primary screen, biochemical, epi absorbance, recombinant enzyme. T5PNP hydrolysis, p-nitrophenol absorbance 415 nm. inhibition, % at 12.8 µM. AID 720702, 2013. actives 0.34% (n = 370,000). Tyrosyl-DNA phosphodiesterase 2 (Homo sapiens), O95551;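 active means inhibition above the mean of all tested compounds plus 3 SD, set per campaign, cut at about 25% in these data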;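 further: 0% = DMSO with enzyme and 100% = buffer with substrate but no TDP2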
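Test system: human TDP2 enzyme; Input: 120 nM TDP2 per well; Buffer or medium: Mg2+-containing Tris-HCl buffer, pH 7.5; Reagent: 5 mM T5PNP; Dosing: 12.8 µM single point, 1% DMSO; Incubation: reaction 2 h, 37 °C; Detection: p-Nitrophenol epi absorbance; Read-out: % inhibition relative to enzyme-containing and enzyme-free wells; Replicates: single well per compound.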
LEDGF integ inh: blockers of LEDGF/p75-dependent integrase strand transfer – biochemical, TR-FRET, high throughput, primary screen. actives 0.64% (n = 370,000). HIV-1 integrase (with human LEDGF/p75). AID 743269, 2014. TR-FRET IN-LEDGF/p75 DNA integration, Eu/Cy5. inhibition, % at 3.7 µM;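 active means inhibition above the screen-wide mean plus 3 SD, cut at about 13% in these data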;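 further: signal is the Cy5 over europium emission ratio at 671 and 618 nm; 0% = plate median of compound wells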
MBD2 DNA inh: inhibitors of MBD2 binding to methylated DNA, primary screen, biochemical, TR-FRET, DNA-binding domain, human; MBD2 binding to methylated oligonucleotide; inhibition, % at 4.4 µM; actives 0.31% (n = 370,000); in the data active means inhibition above about 13%
UHRF1 MBD2 ctr: UHRF1 methylated DNA binding inhibitors, primary screen, counter-screen for MBD2 inhibitor project, biochemical, TR-FRET, human UHRF1, single concentration; E3 ubiquitin-protein ligase UHRF1 (Homo sapiens), Q96T88; UHRF1 binding to methylated oligo; inhibition, % at 4.4 µM; actives 0.75% (n = 370,000); AID 687016, 2013; in the data active means inhibition above about 21%;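 further: UHRF1 SRA domain binding a hemimethylated CpG hairpin DNA probe; 0% = median of test compound wells and 100% = reference inhibitor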
Rin1 Abl inh: inhibitors of Rin1-Abl protein binding, primary screen, biochemical, TR-FRET. Tyrosine-protein kinase ABL1 (Homo sapiens) + Ras and Rab interactor 1 (Homo sapiens), …. inhibition, % at 7.35 µM. actives 0.4% (n = 360,000). AID 588664, 2011; in the data active means inhibition above about 5%, passing the limit was not always enough
Numbers without * were called inactive.

`CCOc1ccc(CC(=O)N2N=C(C)CC2(O)C(F)(F)F)cc1` (configuration not stated) gave TDP2 absorb -1.0, LEDGF integ inh -1.9, MBD2 DNA inh 3.0, UHRF1 MBD2 ctr 28.9* and Rin1 Abl inh -2.5.
Cc1cccc(N=Cc2[nH]c3ccc(Br)c(Cl)c3c2O)c1 was read as TDP2 absorb 28.8*, LEDGF integ inh -0.6, MBD2 DNA inh -5.1, UHRF1 MBD2 ctr -3.0 and Rin1 Abl inh 0.9.
Nc1ccc2c(c1)C1(CCC2)NC(=O)NC1=O (configuration not stated) was read as TDP2 absorb -1.9, LEDGF integ inh 1.1, MBD2 DNA inh 9.1, UHRF1 MBD2 ctr 21.3* and Rin1 Abl inh 1.6.
`Cc1ccccc1NC(=O)CCS(=O)(=O)c1ccc(Br)cc1` gave TDP2 absorb 2.7, LEDGF integ inh -2.1, MBD2 DNA inh 3.7, UHRF1 MBD2 ctr 2.7 and Rin1 Abl inh 1.1.
Screening COC(=O)c1ccc(NCc2c(O)ccc(O)c2Br)cc1Cl returned TDP2 absorb -22.1, LEDGF integ inh 15.0*, MBD2 DNA inh -9.5, UHRF1 MBD2 ctr -1.4 and Rin1 Abl inh 1.1.
`CCn1c(SCC(=O)c2ccc(-c3ccccc3)cc2)nnc1-c1ccc(C(C)(C)C)cc1` gave TDP2 absorb 2.6, LEDGF integ inh 0.5, MBD2 DNA inh -2.9 and UHRF1 MBD2 ctr 4.0.
For Cc1ccc(S(=O)(=O)N(CC(=O)NCCC2=CCCCC2)Cc2ccccc2)cc1 the results were TDP2 absorb 21.5, LEDGF integ inh 5.6, MBD2 DNA inh 6.5, UHRF1 MBD2 ctr 27.7* and Rin1 Abl inh -4.2.
`CC(Oc1ccccc1F)C(=O)/C=C/N(C)C` (configuration not stated) gave Rin1 Abl inh 3.6.
Cc1ccc(NC(=O)COC(=O)c2ccc3ncsc3c2)c(C)c1 was read as TDP2 absorb 15.4, LEDGF integ inh -1.2, MBD2 DNA inh 0.3, UHRF1 MBD2 ctr 21.6* and Rin1 Abl inh 3.9.
Screening CN(Cc1ccc(Cl)c(Cl)c1)C(=O)C1CC(=O)N(c2ccc3c(c2)OCCO3)C1 (configuration not stated) returned TDP2 absorb 0.3, LEDGF integ inh -0.8, MBD2 DNA inh 2.8, UHRF1 MBD2 ctr 2.5 and Rin1 Abl inh -3.0.
COc1cccc(CC(NC(C)=O)C(=O)NC2CCN(c3c(Cc4ccccc4)c(C)nc4ncnn34)CC2)c1 (configuration not stated) was read as TDP2 absorb 7.2, LEDGF integ inh 0.0, MBD2 DNA inh 6.7, UHRF1 MBD2 ctr 25.8* and Rin1 Abl inh 2.2.
Screening CCOc1ccc(OCCCC(=O)N2CCN(S(=O)(=O)c3ccc(Cl)cc3)CC2)cc1 returned TDP2 absorb 1.5, LEDGF integ inh 31.5*, MBD2 DNA inh 8.1, UHRF1 MBD2 ctr 0.5 and Rin1 Abl inh 57.9*.
Screening Cc1occc1-c1nnc(SCC(=O)N2CCCc3ccccc32)n1Cc1ccco1 returned TDP2 absorb -7.1, LEDGF integ inh -0.4, MBD2 DNA inh 4.4, UHRF1 MBD2 ctr 21.8* and Rin1 Abl inh -0.8.
`CC(C)(C)Cc1c(-c2cccc(Cl)c2)nc2ccc(Cl)cn12` gave TDP2 absorb -7.7, LEDGF integ inh -0.5, MBD2 DNA inh 6.9, UHRF1 MBD2 ctr 23.5* and Rin1 Abl inh 4.8.
For C[C@H]1c2cccc(O)c2C(O)=C2C(=O)C3(O)C(O)=C(C(N)=O)C(=O)[C@@H](N(C)C)[C@@H]3[C@@H](O)[C@@H]21 (some centres not stated) the results were TDP2 absorb 0.9, LEDGF integ inh 7.5, MBD2 DNA inh 1.6, UHRF1 MBD2 ctr 2.4 and Rin1 Abl inh 7.5.
For O=C(CSc1nnc(-c2cccnc2)n1Cc1ccco1)N1CCc2ccccc21 the results were TDP2 absorb 6.0, LEDGF integ inh -1.5, MBD2 DNA inh 0.7, UHRF1 MBD2 ctr -0.2 and Rin1 Abl inh 5.6.
For COc1ccc(Cl)cc1NC(=O)Cn1c(=O)n2nc(C)nc2c2ccccc21 the results were TDP2 absorb 3.7, LEDGF integ inh -1.5, MBD2 DNA inh 3.0, UHRF1 MBD2 ctr 70.0* and Rin1 Abl inh 0.8.
COC(=O)c1cc(S(=O)(=O)N2CCN(C(C)=O)CC2)cn1C was read as TDP2 absorb -11.7, LEDGF integ inh 3.4, MBD2 DNA inh -0.1 and UHRF1 MBD2 ctr 0.3.
CN(Cc1ccccc1F)C(=O)Cn1c(-c2cncs2)nc2ccccc21 was read as TDP2 absorb -2.6, LEDGF integ inh -2.7, MBD2 DNA inh -1.8 and UHRF1 MBD2 ctr -1.0.
`CC(C)CC(=O)Nc1cccc(C(C)O)c1` (configuration not stated) gave TDP2 absorb 1.4, LEDGF integ inh 3.5, MBD2 DNA inh -2.3 and UHRF1 MBD2 ctr 21.2*.
`Cc1ccc(CNC(=O)CN2C(C)CCCC2C)cc1` (configuration not stated) gave TDP2 absorb 14.4, LEDGF integ inh 4.2, MBD2 DNA inh -1.7, UHRF1 MBD2 ctr 49.0* and Rin1 Abl inh 4.0.
For CCn1c2ccccc2c2cc(NC(=O)COC(=O)c3cc(Cl)cc(Cl)c3)ccc21 the results were TDP2 absorb 2.8, LEDGF integ inh -0.6, MBD2 DNA inh -4.0 and UHRF1 MBD2 ctr -2.2.
For Nc1ccc2nc(SCc3ccccc3F)sc2c1 the results were TDP2 absorb 13.6, LEDGF integ inh -0.5, MBD2 DNA inh -1.2, UHRF1 MBD2 ctr 22.8* and Rin1 Abl inh -1.9.
`C[C@H]1C2CC(OC(=O)Nc3ccc(C(F)(F)F)cc3)C(C2)[C@H]2CCCCN21` (some centres not stated) gave TDP2 absorb 4.7, LEDGF integ inh 1.6, MBD2 DNA inh -0.8 and UHRF1 MBD2 ctr -1.5.
Screening O=C(O)Cc1sc(N/N=C\c2ccccc2)nc1-c1ccccc1 returned TDP2 absorb 9.8, LEDGF integ inh 24.7*, MBD2 DNA inh 2.0, UHRF1 MBD2 ctr -5.2 and Rin1 Abl inh 3.1.
`O=C(C1CC12CCCC2)N1CCC(CO)(Cc2ccccc2Cl)CC1` (configuration not stated) gave TDP2 absorb -13.2, LEDGF integ inh -4.2, MBD2 DNA inh 3.7, UHRF1 MBD2 ctr 45.0* and Rin1 Abl inh 4.0.
`CCCCn1nnnc1C1c2ccccc2OCC(=O)N1Cc1ccc2c(c1)OCO2` (configuration not stated) gave TDP2 absorb -1.1, LEDGF integ inh 2.4, MBD2 DNA inh 1.8 and UHRF1 MBD2 ctr -1.9.
Screening CC1=C/C(=C\c2ccc(Br)o2)C(=O)O1 returned TDP2 absorb -3.2, LEDGF integ inh 10.8, MBD2 DNA inh 15.6*, UHRF1 MBD2 ctr 52.7* and Rin1 Abl inh 1.9.
Screening O=C(OC12CCCN(C1)/C(=C/c1ccc(Cl)cc1)C2)c1ccco1 (configuration not stated) returned TDP2 absorb -7.4, LEDGF integ inh -1.7, MBD2 DNA inh 0.4 and UHRF1 MBD2 ctr 6.1.
Screening CC[C@@]1(C(=O)OC)N[C@H](CN(C)C(=O)Nc2ccc(OC)cc2)[C@@H]2C(=O)N(C)C(=O)[C@@H]21 returned TDP2 absorb -3.3, LEDGF integ inh -5.0, MBD2 DNA inh 10.6, UHRF1 MBD2 ctr 22.2* and Rin1 Abl inh -3.3.
Screening CC(=O)Nc1sc2c(c1-c1nc3ccccc3s1)CCN(C(C)=O)C2 returned TDP2 absorb 4.4, LEDGF integ inh 3.5, MBD2 DNA inh -5.4 and UHRF1 MBD2 ctr -17.6.

Source: PubChem (The Scripps Research Institute Molecular Screening Center)
